Reference: ChEMBL document CHEMBL4689842, “EUbOPEN Chemogenomics Library wave 1” (2021)

System: HEK-293T
Assay: Multiplex assay against HEK293T;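 on Population Tubulin-Different-Phenotype (%): share of the cells with healthy nuclei that show this phenotype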
Type: toxicity, cell-based
Conditions: human
In short: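 Imaging took place on a CQ1 microscope at 37°C and 5% CO2 once compound had been added to live cells stained at seeding with Hoechst33342, BioTracker Green Microtubule Cytoskeleton Dye, MitoTracker Red and Annexin V Alexa Fluor 680. CellPathfinder machine-learning gating classed cells as Hoechst high-intensity objects or normal cells, classed normal cells as having healthy, pyknosed or fragmented nuclei, and classed pyknosed cells as mitotic or apoptotic. Tubulin, mitochondrial-mass and membrane-permeability phenotypes are per cents of the healthy-nucleus cells.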

[1] = 12 h, 1 µM, compound concentration 1 uM, replicate 1
[2] = 12 h, 1 µM, compound concentration 1 uM, replicate 2
[3] = 12 h, 10 µM, compound concentration 10 uM, replicate 1
[4] = 12 h, 10 µM, compound concentration 10 uM, replicate 2
[5] = 24 h, 1 µM, compound concentration 1 uM, replicate 1
[6] = 24 h, 1 µM, compound concentration 1 uM, replicate 2
[7] = 24 h, 10 µM, compound concentration 10 uM, replicate 1
[8] = 24 h, 10 µM, compound concentration 10 uM, replicate 2
[9] = 48 h, 1 µM, compound concentration 1 uM, replicate 1
[10] = 48 h, 1 µM, compound concentration 1 uM, replicate 2
[11] = 48 h, 10 µM, compound concentration 10 uM, replicate 1
[12] = 48 h, 10 µM, compound concentration 10 uM, replicate 2

COc1cccc([C@@H](C)NCCCc2ccccc2Cl)c1.Cl [TECALCET HYDROCHLORIDE]
Population Apoptotic (%) [1]: 45%
Population Fragmented Nuclei (%) [1]: 9%
Population Healthy Nuclei (%) [1]: 46%
Population Hoechst High Intensity Objects (%) [1]: 11%
Population Membrane Permeable-Phenotype (%) [1]: 2%
Population Mitochondria Different-Phenotype (%) [1]: 83%
Population Mitotic Cells (%) [1]: 54%
Population Normal (%) [1]: 88%
Population Pyknosed Nuclei (%) [1]: 44%
Population Tubulin-Different-Phenotype (%) [1]: 57%
Total Cell Count [1]: 333
Population Apoptotic (%) [2]: 16%
Population Fragmented Nuclei (%) [2]: 3%
Population Healthy Nuclei (%) [2]: 29%
Population Hoechst High Intensity Objects (%) [2]: 3%
Population Membrane Permeable-Phenotype (%) [2]: 11%
Population Mitochondria Different-Phenotype (%) [2]: 45%
Population Mitotic Cells (%) [2]: 83%
Population Normal (%) [2]: 96%
Population Pyknosed Nuclei (%) [2]: 67%
Population Tubulin-Different-Phenotype (%) [2]: 41%
Total Cell Count [2]: 188
Population Apoptotic (%) [3]: 80%
Population Fragmented Nuclei (%) [3]: 9%
Population Healthy Nuclei (%) [3]: 29%
Population Hoechst High Intensity Objects (%) [3]: 12%
Population Membrane Permeable-Phenotype (%) [3]: 2%
Population Mitochondria Different-Phenotype (%) [3]: 100%
Population Mitotic Cells (%) [3]: 19%
Population Normal (%) [3]: 87%
Population Pyknosed Nuclei (%) [3]: 60%
Population Tubulin-Different-Phenotype (%) [3]: 93%
Total Cell Count [3]: 290
Population Apoptotic (%) [4]: 59%
Population Fragmented Nuclei (%) [4]: 3%
Population Healthy Nuclei (%) [4]: 22%
Population Hoechst High Intensity Objects (%) [4]: 4%
Population Membrane Permeable-Phenotype (%) [4]: 4%
Population Mitochondria Different-Phenotype (%) [4]: 95%
Population Mitotic Cells (%) [4]: 40%
Population Normal (%) [4]: 95%
Population Pyknosed Nuclei (%) [4]: 74%
Population Tubulin-Different-Phenotype (%) [4]: 95%
Total Cell Count [4]: 222
Population Apoptotic (%) [5]: 36%
Population Fragmented Nuclei (%) [5]: 8%
Population Healthy Nuclei (%) [5]: 64%
Population Hoechst High Intensity Objects (%) [5]: 9%
Population Membrane Permeable-Phenotype (%) [5]: 2%
Population Mitochondria Different-Phenotype (%) [5]: 73%
Population Mitotic Cells (%) [5]: 63%
Population Normal (%) [5]: 90%
Population Pyknosed Nuclei (%) [5]: 26%
Population Tubulin-Different-Phenotype (%) [5]: 52%
Total Cell Count [5]: 417
Population Apoptotic (%) [6]: 27%
Population Fragmented Nuclei (%) [6]: 3%
Population Healthy Nuclei (%) [6]: 50%
Population Hoechst High Intensity Objects (%) [6]: 2%
Population Membrane Permeable-Phenotype (%) [6]: 10%
Population Mitochondria Different-Phenotype (%) [6]: 25%
Population Mitotic Cells (%) [6]: 72%
Population Normal (%) [6]: 97%
Population Pyknosed Nuclei (%) [6]: 46%
Population Tubulin-Different-Phenotype (%) [6]: 44%
Total Cell Count [6]: 217
Population Apoptotic (%) [7]: 74%
Population Fragmented Nuclei (%) [7]: 11%
Population Healthy Nuclei (%) [7]: 36%
Population Hoechst High Intensity Objects (%) [7]: 9%
Population Membrane Permeable-Phenotype (%) [7]: 0%
Population Mitotic Cells (%) [7]: 25%
Population Normal (%) [7]: 90%
Population Pyknosed Nuclei (%) [7]: 51%
Total Cell Count [7]: 307
Population Apoptotic (%) [8]: 63%
Population Fragmented Nuclei (%) [8]: 4%
Population Healthy Nuclei (%) [8]: 41%
Population Hoechst High Intensity Objects (%) [8]: 5%
Population Membrane Permeable-Phenotype (%) [8]: 1%
Population Mitochondria Different-Phenotype (%) [8]: 100%
Population Mitotic Cells (%) [8]: 36%
Population Normal (%) [8]: 94%
Population Pyknosed Nuclei (%) [8]: 53%
Population Tubulin-Different-Phenotype (%) [8]: 97%
Total Cell Count [8]: 233
Population Apoptotic (%) [9]: 20%
Population Fragmented Nuclei (%) [9]: 6%
Population Healthy Nuclei (%) [9]: 81%
Population Hoechst High Intensity Objects (%) [9]: 5%
Population Membrane Permeable-Phenotype (%) [9]: 2%
Population Mitochondria Different-Phenotype (%) [9]: 22%
Population Mitotic Cells (%) [9]: 79%
Population Normal (%) [9]: 94%
Population Pyknosed Nuclei (%) [9]: 11%
Population Tubulin-Different-Phenotype (%) [9]: 23%
Total Cell Count [9]: 698
Population Apoptotic (%) [10]: 23%
Population Fragmented Nuclei (%) [10]: 7%
Population Healthy Nuclei (%) [10]: 76%
Population Hoechst High Intensity Objects (%) [10]: 3%
Population Membrane Permeable-Phenotype (%) [10]: 8%
Population Mitochondria Different-Phenotype (%) [10]: 15%
Population Mitotic Cells (%) [10]: 76%
Population Normal (%) [10]: 96%
Population Pyknosed Nuclei (%) [10]: 16%
Population Tubulin-Different-Phenotype (%) [10]: 49%
Total Cell Count [10]: 383
Population Apoptotic (%) [11]: 73%
Population Fragmented Nuclei (%) [11]: 15%
Population Healthy Nuclei (%) [11]: 55%
Population Hoechst High Intensity Objects (%) [11]: 10%
Population Membrane Permeable-Phenotype (%) [11]: 1%
Population Mitochondria Different-Phenotype (%) [11]: 94%
Population Mitotic Cells (%) [11]: 26%
Population Normal (%) [11]: 89%
Population Pyknosed Nuclei (%) [11]: 29%
Population Tubulin-Different-Phenotype (%) [11]: 89%
Total Cell Count [11]: 355
Population Apoptotic (%) [12]: 58%
Population Fragmented Nuclei (%) [12]: 4%
Population Healthy Nuclei (%) [12]: 62%
Population Hoechst High Intensity Objects (%) [12]: 2%
Population Membrane Permeable-Phenotype (%) [12]: 0%
Population Mitochondria Different-Phenotype (%) [12]: 93%
Population Mitotic Cells (%) [12]: 41%
Population Normal (%) [12]: 97%
Population Pyknosed Nuclei (%) [12]: 33%
Population Tubulin-Different-Phenotype (%) [12]: 96%
Total Cell Count [12]: 265

Cc1nc(Nc2n[nH]c3c2CN(C(=O)N[C@H](CN(C)C)c2ccccc2)C3(C)C)c2sccc2n1 [PF-03758309]
Population Apoptotic (%) [1]: 22%
Population Fragmented Nuclei (%) [1]: 12%
Population Healthy Nuclei (%) [1]: 65%
Population Hoechst High Intensity Objects (%) [1]: 12%
Population Membrane Permeable-Phenotype (%) [1]: 2%
Population Mitochondria Different-Phenotype (%) [1]: 5%
Population Mitotic Cells (%) [1]: 77%
Population Normal (%) [1]: 87%
Population Pyknosed Nuclei (%) [1]: 22%
Population Tubulin-Different-Phenotype (%) [1]: 3%
Total Cell Count [1]: 616
Population Apoptotic (%) [2]: 8%
Population Fragmented Nuclei (%) [2]: 5%
Population Healthy Nuclei (%) [2]: 87%
Population Hoechst High Intensity Objects (%) [2]: 3%
Population Membrane Permeable-Phenotype (%) [2]: 0%
Population Mitochondria Different-Phenotype (%) [2]: 14%
Population Mitotic Cells (%) [2]: 91%
Population Normal (%) [2]: 96%
Population Pyknosed Nuclei (%) [2]: 6%
Population Tubulin-Different-Phenotype (%) [2]: 6%
Total Cell Count [2]: 1340
Population Apoptotic (%) [3]: 27%
Population Fragmented Nuclei (%) [3]: 16%
Population Healthy Nuclei (%) [3]: 49%
Population Hoechst High Intensity Objects (%) [3]: 17%
Population Membrane Permeable-Phenotype (%) [3]: 12%
Population Mitochondria Different-Phenotype (%) [3]: 21%
Population Mitotic Cells (%) [3]: 72%
Population Normal (%) [3]: 82%
Population Pyknosed Nuclei (%) [3]: 33%
Population Tubulin-Different-Phenotype (%) [3]: 45%
Total Cell Count [3]: 604
Population Apoptotic (%) [4]: 24%
Population Fragmented Nuclei (%) [4]: 3%
Population Healthy Nuclei (%) [4]: 79%
Population Hoechst High Intensity Objects (%) [4]: 6%
Population Membrane Permeable-Phenotype (%) [4]: 10%
Population Mitochondria Different-Phenotype (%) [4]: 46%
Population Mitotic Cells (%) [4]: 75%
Population Normal (%) [4]: 93%
Population Pyknosed Nuclei (%) [4]: 16%
Population Tubulin-Different-Phenotype (%) [4]: 87%
Total Cell Count [4]: 1040
Population Apoptotic (%) [5]: 23%
Population Fragmented Nuclei (%) [5]: 9%
Population Healthy Nuclei (%) [5]: 76%
Population Hoechst High Intensity Objects (%) [5]: 9%
Population Membrane Permeable-Phenotype (%) [5]: 3%
Population Mitochondria Different-Phenotype (%) [5]: 4%
Population Mitotic Cells (%) [5]: 76%
Population Normal (%) [5]: 90%
Population Pyknosed Nuclei (%) [5]: 13%
Population Tubulin-Different-Phenotype (%) [5]: 6%
Total Cell Count [5]: 623
Population Apoptotic (%) [6]: 4%
Population Fragmented Nuclei (%) [6]: 8%
Population Healthy Nuclei (%) [6]: 84%
Population Hoechst High Intensity Objects (%) [6]: 3%
Population Membrane Permeable-Phenotype (%) [6]: 4%
Population Mitochondria Different-Phenotype (%) [6]: 11%
Population Mitotic Cells (%) [6]: 95%
Population Normal (%) [6]: 96%
Population Pyknosed Nuclei (%) [6]: 6%
Population Tubulin-Different-Phenotype (%) [6]: 21%
Total Cell Count [6]: 1640
Population Apoptotic (%) [7]: 27%
Population Fragmented Nuclei (%) [7]: 15%
Population Healthy Nuclei (%) [7]: 52%
Population Hoechst High Intensity Objects (%) [7]: 14%
Population Mitochondria Different-Phenotype (%) [7]: 24%
Population Mitotic Cells (%) [7]: 72%
Population Normal (%) [7]: 85%
Population Pyknosed Nuclei (%) [7]: 31%
Population Tubulin-Different-Phenotype (%) [7]: 47%
Total Cell Count [7]: 627
Population Apoptotic (%) [8]: 14%
Population Fragmented Nuclei (%) [8]: 4%
Population Healthy Nuclei (%) [8]: 81%
Population Hoechst High Intensity Objects (%) [8]: 7%
Population Membrane Permeable-Phenotype (%) [8]: 8%
Population Mitochondria Different-Phenotype (%) [8]: 47%
Population Mitotic Cells (%) [8]: 85%
Population Normal (%) [8]: 92%
Population Pyknosed Nuclei (%) [8]: 14%
Population Tubulin-Different-Phenotype (%) [8]: 89%
Total Cell Count [8]: 1130
